# Measurements published in ChEMBL document CHEMBL1142636 (2000).
# Legend:
# SK-MEL-5 = experiment: Growth inhibition of human SK-MEL-5 cells; assay type: functional; conditions: for EC50: read-out: ED50 (the source's name)
# How it was run: (§1)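 Tested at the NCI in its human disease-oriented in vitro screen of 60 tumour cell lines, following the Monks et al. methods. Activity is expressed as GI50, given as log molar values.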
# COLO 205 = experiment: Growth inhibition of human COLO205 cells; assay type: functional; conditions: for EC50: read-out: ED50 (the source's name)
# KB = experiment: Growth inhibition of human KB cells; assay type: functional; conditions: read-out: ED50 (the source's name)
# How it was run: (§2)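 In-house cytotoxicity assay following an NCI protocol, run on a panel of human tumour lines: KB nasopharyngeal epidermoid carcinoma and HCT-8 ileocecal adenocarcinoma. Potency is reported as ED50 in µg/mL.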
# HCT-8 = experiment: Growth inhibition of human HCT8 cells; assay type: functional; conditions: read-out: ED50 (the source's name); how it was run: as §2
# UO-31 = experiment: Growth inhibition of human UO31 cells; assay type: functional; how it was run: as §1
# TK-10 = experiment: Growth inhibition of human TK10 cells; assay type: functional; how it was run: as §1
# SN12C = experiment: Growth inhibition of human SN12C cells; assay type: functional; how it was run: as §1
# ACHN = experiment: Growth inhibition of human ACHN cells; assay type: functional
# 786-0 = experiment: Growth inhibition of human 786-0 cells; assay type: functional
# SK-OV-3 = experiment: Growth inhibition of human SK-OV-3 cells; assay type: functional; how it was run: as §1
# [1] = Growth inhibition of human OVACR8 cells; assay type: functional
# [2] = Growth inhibition of human OVACR5 cells; assay type: functional
# [3] = Growth inhibition of human […] cells; assay type: functional
# IGROV-1 = experiment: Growth inhibition of human IGROV1 cells; assay type: functional
# UACC-62 = experiment: Growth inhibition of human UACC62 cells; assay type: functional; how it was run: as §1
# SK-MEL-28 = experiment: Growth inhibition of human SK-MEL-28 cells; assay type: functional; how it was run: as §1
# SK-MEL-2 = experiment: Growth inhibition of human SK-MEL-2 cells; assay type: functional; how it was run: as §1
# M19-MEL = experiment: Growth inhibition of human M19-MEL cells; assay type: functional
# M14 = experiment: Growth inhibition of human M14 cells; assay type: functional
# Malme-3M = experiment: Growth inhibition of human MALME-3M cells; assay type: functional
# LOX IMVI = experiment: Growth inhibition of human LOX IMVI cells; assay type: functional
# U-251 = experiment: Growth inhibition of human U251 cells; assay type: functional; how it was run: as §1
# SNB-75 = experiment: Growth inhibition of human SNB75 cells; assay type: functional; how it was run: as §1
# SNB-19 = experiment: Growth inhibition of human SNB19 cells; assay type: functional; how it was run: as §1
# SF-539 = experiment: Growth inhibition of human SF539 cells; assay type: functional; how it was run: as §1
# SF-268 = experiment: Growth inhibition of human SF268 cells; assay type: functional; how it was run: as §1
# SW-620 = experiment: Growth inhibition of human SW620 cells; assay type: functional; how it was run: as §1
# KM-20L2 = experiment: Growth inhibition of human KM20L2 cells; assay type: functional
# KM12 = experiment: Growth inhibition of human KM12 cells; assay type: functional
# HT-29 = experiment: Growth inhibition of human HT29 cells; assay type: functional
# HCT-15 = experiment: Growth inhibition of human HCT15 cells; assay type: functional
# HCT-116 = experiment: Growth inhibition of human HCT116 cells; assay type: functional
# HCC 2998 = experiment: Growth inhibition of human HCC2998 cells; assay type: functional
# DLD-1 = experiment: Growth inhibition of human DLD1 cells; assay type: functional
# DMS-273 = experiment: Growth inhibition of human DMS273 cells; assay type: functional
# [4] = Growth inhibition of human DMS144 cells; assay type: functional
# [5] = Growth inhibition of human LXFL529 cells; assay type: functional; conditions: LXFL 529
# NCI-H522 = experiment: Growth inhibition of human NCI-H522 cells; assay type: functional
# NCI-H460 = experiment: Growth inhibition of human NCI-H460 cells; assay type: functional
# NCI-H322M = experiment: Growth inhibition of human NCI-H322M cells; assay type: functional
# NCI-H226 = experiment: Growth inhibition of human NCI-H226 cells; assay type: functional
# HOP-92 = experiment: Growth inhibition of human HOP92 cells; assay type: functional
# HOP-62 = experiment: Growth inhibition of human HOP62 cells; assay type: functional
# A549 = experiment: Growth inhibition of human A549 cells; assay type: functional
# SR = experiment: Growth inhibition of human SR cells; assay type: functional; how it was run: as §1
# [6] = Growth inhibition of human RPMI8266 cells; assay type: functional
# MOLT-4 = experiment: Growth inhibition of human MOLT4 cells; assay type: functional
# K562 = experiment: Growth inhibition of human K562 cells; assay type: functional
# [7] = Growth inhibition of human HL60(TB) cells; assay type: functional, HL-60(TB); conditions: HL-60
# CCRF-CEM = experiment: Growth inhibition of human CCRF-CEM cells; assay type: functional
# XF498 = experiment: Growth inhibition of human XF498 cells; assay type: functional; how it was run: as §1
compound,measurement,setting,value
COc1cccc2c3c([nH]c12)C(=O)C=C(C)C3=O,EC50,SK-MEL-5,3.55 µg/mL
same,EC50,COLO 205,4.22 µg/mL
same,EC50,KB,4.95 µg/mL
same,EC50,HCT-8,5.3 µg/mL
COc1ccc2[nH]c3c(c2c1)C(=O)C=C(C)C3=O,EC50,SK-MEL-5,6.22 µg/mL
same,EC50,COLO 205,> 20 µg/mL
same,EC50,KB,5.08 µg/mL
same,EC50,HCT-8,6.03 µg/mL
CC1=CC(=O)c2c([nH]c3ccc(Cl)cc23)C1=O,EC50,SK-MEL-5,5.5 µg/mL
same,EC50,COLO 205,4.42 µg/mL
same,EC50,KB,3.52 µg/mL
same,EC50,HCT-8,5.5 µg/mL
COc1ccc2[nH]c3c(c2c1)C(=O)C(C)=CC3=O,EC50,SK-MEL-5,0.55 µg/mL
same,EC50,COLO 205,0.87 µg/mL
same,EC50,KB,0.76 µg/mL
same,EC50,HCT-8,7.91 µg/mL
COc1cc(Cn2c3ccccc3c3cc(C)cc(OC)c32)cc2c1[nH]c1ccccc12,GI50,UO-31,25.1 µM
same,GI50,TK-10,25.1 µM
same,GI50,SN12C,25.1 µM
same,GI50,ACHN,12.3 µM
same,GI50,786-0,25.1 µM
same,GI50,SK-OV-3,25.1 µM
same,GI50,[1],10.5 µM
same,GI50,[2],25.1 µM
same,GI50,[3],10.2 µM
same,GI50,IGROV-1,25.1 µM
same,GI50,UACC-62,15.1 µM
same,GI50,SK-MEL-5,25.1 µM
same,GI50,SK-MEL-28,25.1 µM
same,GI50,SK-MEL-2,25.1 µM
same,GI50,M19-MEL,25.1 µM
same,GI50,M14,6.31 µM
same,GI50,Malme-3M,25.1 µM
same,GI50,LOX IMVI,8.13 µM
same,GI50,U-251,25.1 µM
same,GI50,SNB-75,22.9 µM
same,GI50,SNB-19,25.1 µM
same,GI50,SF-539,9.77 µM
same,GI50,SF-268,17.4 µM
same,GI50,SW-620,13.5 µM
same,GI50,KM-20L2,15.5 µM
same,GI50,KM12,10.2 µM
same,GI50,HT-29,17 µM
same,GI50,HCT-15,17 µM
same,GI50,HCT-116,25.1 µM
same,GI50,HCC 2998,25.1 µM
same,GI50,DLD-1,25.1 µM
same,GI50,COLO 205,25.1 µM
same,GI50,DMS-273,15.1 µM
same,GI50,[4],20 µM
same,GI50,[5],17 µM
same,GI50,NCI-H522,5.37 µM
same,GI50,NCI-H460,10.7 µM
same,GI50,NCI-H322M,25.1 µM
same,GI50,NCI-H226,17 µM
same,GI50,HOP-92,5.37 µM
same,GI50,HOP-62,6.61 µM
same,GI50,A549,23.4 µM
same,GI50,SR,16.6 µM
same,GI50,[6],25.1 µM
same,GI50,MOLT-4,8.51 µM
same,GI50,K562,9.77 µM
same,GI50,[7],12.3 µM
same,GI50,CCRF-CEM,12 µM
COc1ccc2c3c([nH]c2c1)C(=O)C(C)=CC3=O,EC50,SK-MEL-5,3.92 µg/mL
same,EC50,COLO 205,4.51 µg/mL
same,EC50,KB,4.51 µg/mL
same,EC50,HCT-8,5.09 µg/mL
CC1=CC(=O)c2[nH]c3ccc(C)cc3c2C1=O,EC50,SK-MEL-5,0.66 µg/mL
same,EC50,COLO 205,3.52 µg/mL
same,EC50,KB,0.92 µg/mL
same,EC50,HCT-8,6.49 µg/mL
COc1cc(Cc2c(C)cc(OC)c3[nH]c4ccccc4c23)cc2c1[nH]c1ccccc12,GI50,UO-31,6.03 µM
same,GI50,TK-10,12 µM
same,GI50,SN12C,6.46 µM
same,GI50,ACHN,4.68 µM
same,GI50,786-0,5.37 µM
same,GI50,SK-OV-3,8.71 µM
same,GI50,[1],4.57 µM
same,GI50,[2],5.01 µM
same,GI50,[3],5.37 µM
same,GI50,IGROV-1,9.12 µM
same,GI50,UACC-62,5.62 µM
same,GI50,SK-MEL-5,3.98 µM
same,GI50,SK-MEL-28,8.71 µM
same,GI50,SK-MEL-2,3.98 µM
same,GI50,M19-MEL,9.77 µM
same,GI50,M14,5.13 µM
same,GI50,Malme-3M,4.47 µM
same,GI50,LOX IMVI,3.89 µM
same,GI50,XF498,6.03 µM
same,GI50,U-251,5.01 µM
same,GI50,SNB-75,5.75 µM
same,GI50,SNB-19,5.89 µM
same,GI50,SF-539,4.57 µM
same,GI50,SF-268,6.92 µM
same,GI50,SW-620,8.13 µM
same,GI50,KM-20L2,5.25 µM
same,GI50,KM12,5.37 µM
same,GI50,HT-29,7.76 µM
same,GI50,HCT-15,6.92 µM
same,GI50,HCT-116,9.12 µM
same,GI50,HCC 2998,5.37 µM
same,GI50,DLD-1,8.91 µM
same,GI50,COLO 205,12 µM
same,GI50,DMS-273,7.59 µM
same,GI50,[4],10.5 µM
same,GI50,[5],4.17 µM
same,GI50,NCI-H522,5.01 µM
same,GI50,NCI-H460,5.13 µM
same,GI50,NCI-H322M,7.24 µM
same,GI50,NCI-H226,4.68 µM
same,GI50,HOP-92,7.59 µM
same,GI50,HOP-62,5.5 µM
same,GI50,A549,5.75 µM
same,GI50,SR,7.76 µM
same,GI50,[6],10 µM
same,GI50,MOLT-4,5.75 µM
same,GI50,K562,7.24 µM
same,GI50,[7],7.94 µM
same,GI50,CCRF-CEM,8.51 µM
